Experimental data as given in ChEMBL document CHEMBL1141075, “4-Oxo-4,7-dihydrothieno[2,3-b]pyridines as non-nucleoside inhibitors of human cytomegalovirus and related herpesvirus polymerases” (J Med Chem, 2005).

How the values were obtained:
Vero = assay: Antiviral activity against herpes simplex virus type 1 (KOS strain) grown on human foreskin fibroblast cells determined by vedduction in plaque formation upon incubation at 37 degrees C with the compound dissolved in DMSO until plaque were formed; assay type: functional, cell-based
In short: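 HSV-1 KOS, about 50 PFU per well, was adsorbed for 1 h at 37 °C. The inoculum was then replaced with drug dilutions from 200-fold DMSO stocks in DMEM containing 10% FBS and 0.8% carboxymethyl cellulose. Cultures were kept at 37 °C until plaques appeared. Plaques were counted microscopically or by crystal violet staining (0.1% in 20% ethanol). IC50 came from linear regression of % inhibition relative to the uninhibited control.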

[1] = Toxicity on uninfected African green monkey kidney cells determined in microscopic evaluation and quantitative neutral red dye uptake assay; assay type: cell-based; details: chlorocebus sabaeus, uninfected African green monkey kidney (Vero) cells
In short: (§1)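 Uninfected cells were seeded as subconfluent monolayers and exposed to compound for 3 days. Viability was judged both by microscopic inspection and by quantitative neutral red dye uptake, giving CC50.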

[2] = target: T1, DNA polymerase alpha catalytic subunit (Homo sapiens, UniProt P09884); assay: Inhibition of human alpha DNA polymerase (95 uL) activity in a solution containg […] HEPES (pH 7.5) upon incubation for 12 minutes at 26 degrees C with the compound dissolved in DMSO
T1 sequence (P09884 whole entry): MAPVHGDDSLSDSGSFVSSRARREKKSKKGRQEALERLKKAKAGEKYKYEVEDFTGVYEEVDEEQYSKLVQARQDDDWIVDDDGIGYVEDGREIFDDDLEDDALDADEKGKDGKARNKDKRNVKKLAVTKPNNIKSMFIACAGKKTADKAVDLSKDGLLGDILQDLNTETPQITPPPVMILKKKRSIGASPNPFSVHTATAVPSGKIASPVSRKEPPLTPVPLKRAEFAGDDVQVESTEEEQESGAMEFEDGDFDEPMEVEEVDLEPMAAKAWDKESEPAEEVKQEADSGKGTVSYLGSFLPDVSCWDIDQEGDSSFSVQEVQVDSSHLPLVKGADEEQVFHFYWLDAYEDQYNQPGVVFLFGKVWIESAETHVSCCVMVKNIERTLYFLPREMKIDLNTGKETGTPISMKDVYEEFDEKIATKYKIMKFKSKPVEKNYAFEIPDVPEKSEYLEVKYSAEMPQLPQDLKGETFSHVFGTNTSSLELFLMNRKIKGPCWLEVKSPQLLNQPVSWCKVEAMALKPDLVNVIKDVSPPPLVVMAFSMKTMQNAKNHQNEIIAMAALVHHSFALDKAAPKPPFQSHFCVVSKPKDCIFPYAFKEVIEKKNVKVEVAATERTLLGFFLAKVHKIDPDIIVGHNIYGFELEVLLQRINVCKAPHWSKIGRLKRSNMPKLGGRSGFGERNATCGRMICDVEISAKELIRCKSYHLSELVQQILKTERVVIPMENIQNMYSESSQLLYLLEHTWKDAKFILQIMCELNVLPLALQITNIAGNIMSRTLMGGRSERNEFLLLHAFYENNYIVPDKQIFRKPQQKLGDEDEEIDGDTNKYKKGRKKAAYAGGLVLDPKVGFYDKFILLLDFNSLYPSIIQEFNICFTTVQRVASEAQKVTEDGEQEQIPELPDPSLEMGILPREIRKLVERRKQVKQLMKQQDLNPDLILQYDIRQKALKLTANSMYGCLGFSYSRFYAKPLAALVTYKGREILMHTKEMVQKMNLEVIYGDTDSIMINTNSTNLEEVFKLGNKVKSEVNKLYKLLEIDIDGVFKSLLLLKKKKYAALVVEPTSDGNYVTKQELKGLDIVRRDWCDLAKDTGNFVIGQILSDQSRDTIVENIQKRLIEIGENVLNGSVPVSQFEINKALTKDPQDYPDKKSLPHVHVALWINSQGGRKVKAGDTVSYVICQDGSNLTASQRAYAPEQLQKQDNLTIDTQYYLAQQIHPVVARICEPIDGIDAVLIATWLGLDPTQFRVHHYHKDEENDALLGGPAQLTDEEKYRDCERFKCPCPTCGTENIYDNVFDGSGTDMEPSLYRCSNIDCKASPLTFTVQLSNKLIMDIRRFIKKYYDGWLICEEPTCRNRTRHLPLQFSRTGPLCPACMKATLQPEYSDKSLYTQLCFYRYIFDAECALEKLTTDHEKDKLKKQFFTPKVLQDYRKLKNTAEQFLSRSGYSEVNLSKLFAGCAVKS

HFF [3] = assay: Antiviral activity against human cytomegalovirus (Davis strain) grown on human foreskin fibroblast cells determined by reduction in plaque formation upon incubation at 37 degrees C with the compound dissolved in DMSO; assay type: functional, cell-based
HFF [4] = assay: Antiviral activity against Varicella-Zoster virus (Webster strain) grown on human foreskin fibroblast cells determined by vedduction in plaque formation upon incubation at 37 degrees C with the compound dissolved in DMSO until plaque were formed; assay type: functional, cell-based
In short: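 Monolayers of human foreskin fibroblasts were infected with about 50 PFU per well for 1 h at 37 °C. The inoculum was then replaced with DMEM containing 10% FBS, 0.8% carboxymethyl cellulose and diluted compound from 200-fold DMSO stocks. Plates were incubated at 37 °C until plaques formed. Plaques were counted microscopically or after 0.1% crystal violet staining. IC50 came from linear regression of % inhibition versus untreated controls.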

[5] = Toxicity on uninfected human foreskin fibroblast cells determined in microscopic evaluation and quantitative neutral red dye uptake assay; assay type: cell-based; details: uninfected human foreskin fibroblast (HFF) cells; in short: as §1

| IC50 [2] | SMILES | IC50 (Vero) | CC50 [1] | IC50 (HFF [3]) | IC50 (HFF [4]) | CC50 [5] |
| --- | --- | --- | --- | --- | --- | --- |
| > 40 µM | O=C(NCc1ccc(Cl)cc1)c1cnc2ccc(CCCO)cc2c1O | 7.4 µM | > 100 µM | 1 µM | 0.17 µM | > 100 µM |
| > 40 µM | Cn1cc(C(=O)NCc2ccc(Cl)cc2)c(=O)c2cc(CN3CCOCC3)ccc21 | 3.5 µM | > 100 µM | 0.9 µM | 0.34 µM | > 100 µM |

| SMILES | IC50 [2] | IC50 (Vero) | CC50 [1] | IC50 (HFF [3]) | IC50 (HFF [4]) | CC50 [5] |
| --- | --- | --- | --- | --- | --- | --- |
| Cn1cc(C(=O)NCc2ccc(Cl)cc2)c(=O)c2cc(CN3CCOCC3)sc21 | > 40 µM | 3.7 µM | > 100 µM | 0.8 µM | 0.77 µM | > 100 µM |
